Results as given in ChEMBL document CHEMBL1124244, “Design and synthesis of a series of combined vasodilator/beta-adrenoceptor antagonists based on 6-arylpyridazinones” (1988).

Key:
[1] = target: Adrenergic receptor beta (Homo sapiens) (UniProt P08588+P07550+P13945); assay: Intrinsic Sympathomimetic Activity (ISA) determined from the ratio of the maximal compound and isoprenaline induced tachycardia in anesthetized ganglion blocked cats following intravenous administration; assay type: functional, organism-based; settings: Felis catus; target entry is the homologue from another species
Outline: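 Ganglion-blocked (pempidine 5 mg kg⁻¹ iv) anesthetized cats at 37 °C; heart rate from blood pressure pulse. Full isoprenaline dose-response (0.01–10 μg kg⁻¹) obtained first. Cannula washed with saline, then cumulative iv dose-response to compound in 50% PEG 400, raised until maximal heart-rate increase. ISA is the ratio of maximal compound-induced to isoprenaline-induced tachycardia.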

Rattus norvegicus [2] = assay: Dose required to produce a 50% increase in blood flow to the autoperfused hindquarters of the anesthetized rat; assay type: functional
Outline: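 Anesthetized normotensive rats with autoperfused hindquarters. Intravenous bolus doses. ED50 (μmol kg⁻¹) is dose giving 50% increase in hindquarter blood flow, read from a dose-response curve. At least three animals at a minimum of three doses; 95% confidence intervals by Fieller's theorem.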

Rattus norvegicus [3] = assay: Dose required to produce a fall in blood pressure of 40 mmHg in the anesthetized rat; assay type: functional
Outline: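 Anesthetized normotensive rats dosed by intravenous injection. ED40 (μmol kg⁻¹) is dose lowering blood pressure by 40 mmHg, taken from a dose-response curve. At least three animals, minimum three doses; 95% confidence intervals via Fieller's theorem.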

[4] = target: Beta-1 adrenergic receptor (Homo sapiens) (UniProt P08588); assay: Beta-1 adrenergic receptor antagonsim of compound expressed as inhibition of isoprenaline-induced tachycardia in the ganglion-blocked anesthetized cat; assay type: functional; settings: Felis catus
Sequence of Beta-1 adrenergic receptor (Homo sapiens) (P08588 whole entry, looked up): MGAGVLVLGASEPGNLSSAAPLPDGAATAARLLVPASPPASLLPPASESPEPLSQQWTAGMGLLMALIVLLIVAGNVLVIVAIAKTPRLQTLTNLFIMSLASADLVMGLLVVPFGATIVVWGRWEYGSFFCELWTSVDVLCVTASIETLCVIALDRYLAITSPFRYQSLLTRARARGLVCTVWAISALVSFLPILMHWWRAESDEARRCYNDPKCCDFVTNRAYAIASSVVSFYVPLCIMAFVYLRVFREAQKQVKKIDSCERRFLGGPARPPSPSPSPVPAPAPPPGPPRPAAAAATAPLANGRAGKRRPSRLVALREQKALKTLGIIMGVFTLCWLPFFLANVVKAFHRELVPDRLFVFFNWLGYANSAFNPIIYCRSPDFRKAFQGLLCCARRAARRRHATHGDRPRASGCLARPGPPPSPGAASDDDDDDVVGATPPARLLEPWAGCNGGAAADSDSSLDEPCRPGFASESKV
Outline: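 Ganglion-blocked anesthetized cats (pempidine 5 mg kg⁻¹ iv, left to stabilize; rectal temperature held at 37 °C; heart rate from blood pressure pulse). Compounds given iv via cephalic vein. ID50 is dose for 50% inhibition of standard isoprenaline-induced tachycardia. Percent inhibition logit-transformed; ≥3 animals, ≥3 doses; 95% confidence limits by Fieller's theorem.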

[5] = target: Beta-1 adrenergic receptor (Homo sapiens) (UniProt P08588); settings: Felis catus
Felis catus [6] = assay: Beta-1-adrenoceptor antagonsim of compound expressed as inhibition of isoprenaline-induced tachycardia in the ganglion-blocked anesthetized cat at 10 uM/Kg dose; assay type: functional
Felis catus [7] = assay: Intrinsic Sympathomimetic Activity(ISA) determined from the ratio of the maximal compound and isoprenaline induced tachycardia in anesthetized ganglion blocked cats following intravenous administration; assay type: functional
Outline: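 Anaesthetised cats; cephalic vein cannulated; rectal temperature held at 37 °C. Ganglion block with pempidine 5 mg kg⁻¹ iv, then waited for BP and heart rate to stabilise. Heart rate taken from the BP pulse. Isoprenaline tachycardia curve run at 0.01–10 μg kg⁻¹ iv, then a cumulative compound curve in 50% PEG 400, raised to maximal tachycardia. ISA = maximal compound/isoprenaline tachycardia ratio.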

Compound	ISA [1]	ID50 [4] [µmol/kg]	ID50 [5] [µmol/kg]	ED50 (Rattus norvegicus [2]) [µmol/kg]	ED40 (Rattus norvegicus [3]) [µM/kg]	Inhibition (Felis catus [6]) [%]	ISA (Felis catus [7])
N#Cc1ccccc1OCC(O)CNCC(=O)Nc1ccc(C2=NNC(=O)CC2)cc1 (stereo unspecified)	0.55	–	–	14	30	–	–
Cc1ccccc1OCC(O)CNCC(=O)Nc1ccc(C2=NNC(=O)CC2)cc1 (stereo unspecified)	0.55	9	–	2	6	–	–
COCCc1ccc(OCC(O)CNCCC(=O)Nc2ccc(C3=NNC(=O)CC3C)cc2)cc1 (stereo unspecified)	0.04	–	2	6	3	–	–
CC1CC(=O)NN=C1c1ccc(NC(=O)CCNCC(O)COc2ccc(CCOCC3CC3)cc2)cc1 (stereo unspecified)	0.05	–	1	1.6	2.4	–	–
CC1CC(=O)NN=C1c1ccc(NC(=O)CCN)cc1 (stereo unspecified)	–	–	–	0.2	0.2	–	–
COc1ccccc1OCC(O)CNCC(=O)Nc1ccc(C2=NNC(=O)CC2)cc1 (stereo unspecified)	0.42	–	10	4.6	11.5	–	–
CC1CC(=O)NN=C1c1ccc(NC(=O)CCNCC(O)COc2ccccc2N2CCOCC2)cc1 (stereo unspecified)	0.24	–	0.5	1.8	3.6	–	–
CC(=O)Nc1ccc(C2=NNC(=O)CC2C)cc1 (stereo unspecified)	–	–	–	0.1	0.18	–	–
NNc1nncc2ccccc12 [HYDRALAZINE]	–	–	–	0.6	1	–	–
CC(=O)Nc1ccc(C2=NNC(=O)CC2)cc1	–	–	–	4	1	–	–
Nc1ccc(-c2ccc(O)nn2)cc1	–	–	–	20	1	–	–
O=C1CCC(c2ccc(NC(=O)CNCC(O)COc3cccc4ccccc34)cc2)=NN1 (stereo unspecified)	0.1	–	–	1.4	28	30	–
COc1ccccc1OCC(O)CNCCC(=O)Nc1ccc(C2=NNC(=O)CC2)cc1 (stereo unspecified)	0.6	–	0.7	4.3	11	–	–
CC(C)NCC(O)COc1cccc2[nH]ccc12 (stereo unspecified) [PINDOLOL]	–	–	–	–	–	–	0.7
N#Cc1ccccc1OCC(O)CNCCC(=O)Nc1ccc(C2=NNC(=O)CC2)cc1 (stereo unspecified)	–	–	> 1	1.7	3.5	–	–
C=CCOc1ccccc1OCC(O)CNC(C)C (stereo unspecified)	0.2	–	0.04	–	–	–	–
CC(C)(C)NCC(O)COc1ccccc1-c1ccc(NN)nn1 (stereo unspecified) [PRIZIDILOL]	0.2	–	0.06	10	14	–	–

The next lines start with results.

ISA [1]	ID50 [4] [µmol/kg]	ID50 [5] [µmol/kg]	Compound	ED50 (Rattus norvegicus [2]) [µmol/kg]	ED40 (Rattus norvegicus [3]) [µM/kg]	Inhibition (Felis catus [6]) [%]	ISA (Felis catus [7])
0.14	–	1.4	Cc1ccccc1OCC(O)CNCCC(=O)Nc1ccc(C2=NNC(=O)CC2)cc1 (stereo unspecified)	6	9.4	–	–
0.46	–	0.09	CC1CC(=O)NN=C1c1ccc(NC(=O)CCNCC(O)COc2cccc3[nH]ccc23)cc1.Cl (stereo unspecified)	4.4	2.9	–	–
0.53	–	> 8	CC1CC(=O)NN=C1c1ccc(NC(=O)CNCC(O)COc2ccccc2C#N)cc1 (stereo unspecified)	0.9	2	–	–
0.14	–	0.6	Cc1cccc(OCC(O)CNCCC(=O)Nc2ccc(C3=NNC(=O)CC3C)cc2)c1C (stereo unspecified)	2.4	2.5	–	–
0.59	–	–	Cc1ccccc1OCC(O)CNCCC(=O)Nc1ccc(C2=NNC(=O)CC2C)cc1 (stereo unspecified)	2	0.5	–	–
0.37	–	2.6	COc1ccccc1OCC(O)CNCC(=O)Nc1ccc(C2=NNC(=O)CC2C)cc1 (stereo unspecified)	3	<4	–	–
0.48	–	0.7	COc1ccccc1OCC(O)CNCCC(=O)Nc1ccc(C2=NNC(=O)CC2C)cc1 (stereo unspecified)	3	2	–	–
< 0.3	–	4	CC1CC(=O)NN=C1c1ccc(NC(=O)CCNCC(O)COc2ccccc2S(C)(=O)=O)cc1.Cl (stereo unspecified)	2.4	3.9	–	–
–	–	> 5	Cc1ccccc1OCC(O)CNCC(=O)Nc1ccc(C2=NNC(=O)CC2C)cc1 (stereo unspecified)	2.7	<2	–	–
0.86	–	–	Br.CC1CC(=O)NN=C1c1ccc(NC(=O)CCNCC(O)COc2ccccc2)cc1 (stereo unspecified)	1.5	0.6	–	–
0.63	–	–	CC1CC(=O)NN=C1c1ccc(NC(=O)CCNCC(O)COc2ccccc2C#N)cc1 (stereo unspecified)	2.3	1	–	–
